From ChEMBL document CHEMBL4602672, “Isolation, Identification, and Decomposition of Antibacterial Dialkylresorcinols from a Chinese Pseudomonas aurantiaca Strain” (2020)
Calls of active or inactive are those of the source. The calls are words filed in the database; no cut-off is given here.

Legend:
[1] = test system: Staphylococcus aureus; assay: Antibacterial activity against Staphylococcus aureus ATCC 12600 assessed as reduction in microbial growth after 24 hrs by agar well diffusion assay; format: functional; details: ATCC 12600, 24 h
[2] = test system: Enterococcus hirae; assay: Antibacterial activity against Enterococcus hirae ATCC 8043 assessed as reduction in microbial growth after 24 hrs by agar well diffusion assay; format: functional; details: ATCC 8043, 24 h
[3] = test system: Streptococcus mutans; assay: Antibacterial activity against Streptococcus mutans ATCC 25175 assessed as reduction in microbial growth after 24 hrs by agar well diffusion assay; format: functional; details: ATCC 25175, 24 h
[4] = test system: Bacillus subtilis; assay: Antibacterial activity against Bacillus subtilis ATCC 6633 assessed as reduction in microbial growth after 24 hrs by agar well diffusion assay; format: functional; details: ATCC 6633, 24 h
[5] = test system: Staphylococcus epidermidis; assay: Antibacterial activity against Staphylococcus epidermidis ATCC 14990 assessed as reduction in microbial growth after 24 hrs by agar well diffusion assay; format: functional; details: ATCC 14990, 24 h
[6] = test system: Staphylococcus aureus; assay: Antibacterial activity against Staphylococcus aureus ATCC 12600 assessed as reduction in microbial growth at 0.06 to 133 ug/ml after 24 hrs by agar well diffusion assay; format: functional, organism-based
How it was run: (§1)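 Modified literature MIC protocol against ATCC pathogens. Antibiotics served as positive control and sterile water with DMSO (<5%) as negative control. For the related well-diffusion work, test samples were dissolved in sterile water with DMSO (<5%). MIC given in μg/mL.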

[7] = test system: Staphylococcus epidermidis; assay: Antibacterial activity against Staphylococcus epidermidis ATCC 14990 assessed as reduction in microbial growth at 0.06 to 133 ug/ml after 24 hrs by agar well diffusion assay; format: functional, organism-based; how it was run: as §1
[8] = test system: Bacillus subtilis; assay: Antibacterial activity against Bacillus subtilis ATCC 6633 assessed as reduction in microbial growth at 0.06 to 133 ug/ml after 24 hrs by agar well diffusion assay; format: functional, organism-based; how it was run: as §1
[9] = test system: Streptococcus mutans; assay: Antibacterial activity against Streptococcus mutans ATCC 25175 assessed as reduction in microbial growth at 0.06 to 133 ug/ml after 24 hrs by agar well diffusion assay; format: functional, organism-based
[10] = test system: Enterococcus hirae; assay: Antibacterial activity against Enterococcus hirae ATCC 8043 assessed as reduction in microbial growth at 0.06 to 133 ug/ml after 24 hrs by agar well diffusion assay; format: functional, organism-based; how it was run: as §1

| Structure (SMILES) | MIC [1] [µg/mL] | MIC [2] [µg/mL] | MIC [3] [µg/mL] | MIC [4] [µg/mL] | MIC [5] [µg/mL] | Activity [6] | Activity [7] | Activity [8] | Activity [9] | Activity [10] |
| --- | --- | --- | --- | --- | --- | --- | --- | --- | --- | --- |
| CCCCCCC(=O)C1(O)C=C(CCCCC)C(=O)O1 (stereo not given) | 33.4 | 133 | 133 | 66.7 | 66.7 | – | – | – | – | – |
| CC1(C)S[C@@H]2[C@H](NC(=O)Cc3ccccc3)C(=O)N2[C@H]1C(=O)O [PENICILLIN G] | 0.26 | – | 1.1 | – | 0.52 | – | – | – | – | – |
| CCCCCCCC1=CC(O)(C(=O)CCCCCC)OC1=O (stereo not given) | 16.7 | 66.7 | 133 | 33.4 | 33.4 | – | – | – | – | – |
| CCCCCCc1c(O)cc(CCCCC)cc1O [RESORSTATIN] | 4.2 | 4.2 | 4.2 | 8.4 | 4.2 | – | – | – | – | – |
| CCCCCCC1=C(O)C(=O)C(CCCCC)=CC1=O | – | 133 | 66.7 | 33.4 | – | inactive | inactive | inactive | – | – |
| Oc1ccc2nc3ccccc3nc2c1 | – | – | – | – | 33.4 | inactive | – | inactive | inactive | inactive |
| CCCCCCC1=C(O)C(=O)C(CCCCC)=C(C2=C(CCCCC)C(=O)C(O)=C(CCCCCC)C2=O)C1=O | 133 | – | 133 | 133 | – | – | inactive | – | – | inactive |
| CN[C@H](CC(C)C)C(=O)N[C@H]1C(=O)N[C@@H](CC(N)=O)C(=O)N[C@H]2C(=O)N[C@H]3C(=O)N[C@H](C(=O)N[C@H](C(=O)O)c4cc(O)cc(O)c4-c4cc3ccc4O)[C@H](O)c3ccc(c(Cl)c3)Oc3cc2cc(c3O[C@@H]2O[C@H](CO)[C@@H](O)[C@H](O)[C@H]2O[C@H]2C[C@](C)(N)[C@H](O)[C@H](C)O2)Oc2ccc(cc2Cl)[C@H]1O [VANCOMYCIN] | – | – | – | 1.1 | – | – | – | – | – | – |
| CCCCCCCC1=CC(=O)C(CCCCCC)=C(O)C1=O | 133 | – | 133 | – | – | – | inactive | inactive | – | inactive |
| CC1(C)S[C@@H]2[C@H](NC(=O)[C@H](N)c3ccccc3)C(=O)N2[C@H]1C(=O)O [AMPICILLIN] | – | 1.1 | – | – | – | – | – | – | – | – |
| CCCCCCC1=C(O)C(=O)C(CCCCC)=C(c2c(CCCCC)cc(O)c(CCCCCC)c2O)C1=O | – | – | 133 | – | – | inactive | inactive | – | – | inactive |
| CCCCCCCc1cc(O)c(CCCCCC)c(O)c1 | 1.1 | 33.4 | 33.4 | 66.7 | 8.3 | – | – | – | – | – |
